27 compounds from ChEMBL document CHEMBL1152517, “Isocombretastatins A: 1,1-diarylethenes as potent inhibitors of tubulin polymerization and cytotoxic compounds” (Bioorg Med Chem, 2009) can be followed below.

For one test, the system named is HeLa. Kind of test: Cytotoxicity against human HeLa cells after 72 hrs by XTT assay. It counts as functional, cell-based. On the technique in general: Tetrazolium dyes change colour on reduction, which living cells bring about.
The species entered for test [1] is Bos taurus. Kind of test: Inhibition of calf brain tubulin polymerization at 40 uM after 20 mins by turbidimetric method.
Test [2] in a line: Inhibition of calf brain tubulin polymerization after 20 mins by turbidimetric method. Further details: species or system Bos taurus. Summed up: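 Microtubule protein at 1.0 mg/mL in 0.1 M MES, 1 mM EGTA, 1 mM MgCl2, 1 mM β-ME, 1.5 mM GTP, pH 6.7, with 4% DMSO. Preincubated with ligand 30 min at 20 °C, then 10 min on ice. Assembly started by shift from 4 to 37 °C and followed by turbidity at 450 nm. IC50 read graphically as 50% inhibition at 20 min. At least two independent experiments using different protein preparations.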

A further test relates to A549. Description: Cytotoxicity against human A549 cells after 72 hrs by XTT assay. The format is functional, cell-based. The note with it: A549, 72 h.
For a further test, the system named is HT-29. Description: Cytotoxicity against human HT-29 cells after 72 hrs by XTT assay. The note with it: HT-29, 72 h. It counts as functional, cell-based.
The species entered for test [3] is Bos taurus. Description: Inhibition of calf brain tubulin polymerization at 20 uM after 20 mins by turbidimetric method.
For a further test, the system named is HL-60. Description: Cytotoxicity against human HL60 cells after 72 hrs by XTT assay. The format is functional, cell-based. To be noted: HL-60, 72 h. An outline of the steps: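 Cells seeded per well (HeLa 1.5 × 10^3, HT-29 3 × 10^3, A-549 5 × 10^3, HL-60 3 × 10^3). Adherent lines attached for 24 h at 37 °C, 5% CO2. Compound exposure at various concentrations for 72 h. XTT/PMS reagent added, 4 h further incubation, formazan absorbance read at 490 nm (reference 655 nm). IC50 is concentration giving 50% proliferation inhibition. Mean of three independent experiments run in triplicate.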

The species entered for test [4] is Bos taurus. Kind of test: Inhibition of calf brain tubulin polymerization at 5 uM after 20 mins by turbidimetric method.

As usually defined, the IC50 is the concentration needed to halve the response being measured. A higher IC50 goes with weaker potency in that assay. Usually inhibition stands for the change of the read-out against control, counted positive when it falls. For `COc1cc(C(=O)c2ccc3c(ccn3C)c2)cc(OC)c1OC`, the IC50 with HeLa was 35 nM; in test [2], 7900 nM. For the same compound, the inhibition in the test listed under Bos taurus [1] stood at 98%.

For `COc1ccc(C(O)c2ccc3ccccc3c2)c(OC)c1OC` (stereo not drawn), the IC50 with HeLa, in the test with A549 and in the test on HT-29 was > 10000 nM throughout. The compound also showed an inhibition in the test filed under Bos taurus [3] of 0%.

In the case of `CCn1ccc2cc(C(O)c3cc(OC)c(OC)c(OC)c3)ccc21` (stereo not drawn), the IC50 in the test on HeLa is < 1000 nM; in the test on A549, > 10000 nM; with HT-29, > 10000 nM; with HL-60, < 1000 nM. Also, in the test listed under Bos taurus [3], the inhibition is 41%.

For `C=C(c1ccc(OC)c(O)c1)c1ccc(OC)c(OC)c1OC`, the IC50 with HeLa amounted to 35 nM; with A549, 220 nM; in test [2], 12200 nM; in the test on HT-29, 310 nM; in the test on HL-60, 240 nM. Besides, the inhibition in the test filed under Bos taurus [3] came to 86%.

With `C=C(c1cc(OC)c(OC)c(OC)c1)c1ccc2c(ccn2CC)c1`, the IC50 in the test with HeLa amounted to 17 nM; in test [2], 6000 nM; with HT-29, 35 nM. The inhibition in the test listed under Bos taurus [3] is 83%.

Regarding `COc1ccc(C(=O)c2cc(OC)c(OC)c(OC)c2)cc1[N+](=O)[O-]`, the IC50 in the test with HeLa was 2500 nM; in the test with A549, > 10000 nM; in the test on HT-29, 2900 nM; in the test on HL-60, 1800 nM. Moreover, the inhibition in the test filed under Bos taurus [3] was 12%.

Take `C=C(c1ccc(OC)c(N)c1)c1ccc(OC)c(OC)c1OC`: the IC50 in the test on HeLa was determined as 60 nM; with A549, 2700 nM; with HT-29 it was 330 nM; in the test on HL-60, 230 nM. In the test listed under Bos taurus [3], this compound registered an inhibition of 32%.

In test [2], `COc1cc(C(O)c2ccc3c(ccn3C)c2)cc(OC)c1OC` (stereo not drawn) displayed an IC50 of 18000 nM. In the test listed under Bos taurus [3], this compound showed an inhibition of 86%.

On to `COc1cccc2c1C(=O)c1c(O)c3c(c(O)c1C2=O)C[C@@](O)(C(=O)CO)C[C@@H]3O[C@H]1C[C@H](N)[C@H](O)[C@H](C)O1` [DOXORUBICIN], for which the IC50 in the test with HeLa stood at 190 nM; in the test with A549, 290 nM; with HT-29 it was 240 nM; with HL-60, 27 nM.

`COc1ccc(C(=O)c2ccc(OC)c(OC)c2OC)cc1`: the IC50 with HeLa is 1800 nM; in the test on A549 it was > 10000 nM; in the test with HT-29, 3100 nM; in the test on HL-60, 2000 nM. In the test listed under Bos taurus [3], this compound gave an inhibition of 7%.

For `C=C(c1ccc2c(ccn2CC)c1)c1ccc(OC)c(OC)c1OC`, the IC50 in the test with HeLa is > 1000 nM; in the test on A549, > 10000 nM; in the test with HT-29, > 1000 nM. Besides, in the test listed under Bos taurus [3], the inhibition was determined as 34%.

Regarding `C=C(c1ccc(OC)c([N+](=O)[O-])c1)c1ccc(OC)c(OC)c1OC`, the IC50 in the test with HeLa is 32 nM; in the test on A549 it was > 10000 nM; in the test with HT-29, 2900 nM; with HL-60, 2600 nM. The compound also had an inhibition in the test filed under Bos taurus [3] of 12%.

With `COc1ccc(C(O)c2ccc3c(ccn3C)c2)c(OC)c1OC` (stereo not drawn), the IC50 was 2500 nM in the test with HeLa and > 10000 nM in the test on A549. This compound also yielded an inhibition in the test listed under Bos taurus [3] of 9%.

In the case of `COc1ccc(C(=O)c2ccc3ccccc3c2)c(OC)c1OC`, the IC50 is > 10000 nM in the test on A549, > 10000 nM in the test with HT-29 and 3300 nM with HL-60. Further, the inhibition in the test listed under Bos taurus [3] is 4%.

For `COc1ccc(/C=C\c2cc(OC)c(OC)c(OC)c2)cc1O` [COMBRETASTATIN A4], the IC50 is 3000 nM in test [2] and 2 nM with HL-60.

Take `C=C(c1ccc(OC)cc1)c1ccc(OC)c(OC)c1OC`: the IC50 in the test with HeLa is 300 nM; in the test with A549 it was > 10000 nM; in the test with HT-29, 3200 nM; with HL-60, 480 nM. This compound also came in with an inhibition in the test filed under Bos taurus [3] of 16%.

On to `CCn1ccc2cc(C(=O)c3cc(OC)c(OC)c(OC)c3)ccc21`, for which the IC50 in test [2] is 5700 nM; with HT-29, 34 nM. In the test listed under Bos taurus [3], this compound had an inhibition of 95%.

As to `COc1ccc(C(=O)c2cc(OC)c(OC)c(OC)c2)cc1O` [PHENSTATIN], the IC50 amounted to 290 nM with A549, 2500 nM in test [2], 1800 nM with HT-29 and 31 nM in the test on HL-60. Also, the inhibition in the test filed under Bos taurus [3] was determined as 94%.

With `CCn1ccc2cc(C(=O)c3ccc(OC)c(OC)c3OC)ccc21`, the IC50 was 450 nM in the test with HeLa; > 10000 nM in the test with A549; 5600 nM in test [2]; > 1000 nM in the test with HT-29; > 1000 nM with HL-60. Further, in the test listed under Bos taurus [3], the inhibition stood at 47%.

For `C=C(c1cc(OC)c(OC)c(OC)c1)c1ccc2ccccc2c1`, the IC50 with HeLa is 300 nM; in the test on A549 it was 360 nM; in test [2] it was 15000 nM; in the test on HT-29, 250 nM; with HL-60 it was 910 nM. For the same compound, in the test filed under Bos taurus [3], the inhibition is 82%.

In the case of `COc1cc(C(O)c2ccc3ccccc3c2)cc(OC)c1OC` (stereo not drawn), the inhibition in the test listed under Bos taurus [1] came out at 0%.

Turning to `COc1ccc(C(=O)c2cc(OC)c(OC)c(OC)c2)cc1`, the IC50 with HeLa was 37 nM; in the test with A549 it was 3100 nM; in the test with HT-29 it was 290 nM; with HL-60 it was 270 nM. Moreover, the inhibition in the test listed under Bos taurus [3] stood at 20%.

With `CCn1ccc2cc(C(O)c3ccc(OC)c(OC)c3OC)ccc21` (stereo not drawn), the IC50 in the test on HeLa is < 1000 nM; in the test with A549 it was > 10000 nM; in the test with HT-29 it was > 10000 nM; in the test with HL-60 it was > 10000 nM. The compound further came in with an inhibition in the test listed under Bos taurus [3] of 0%.

In turn, `COc1ccc(C(=O)c2cc(OC)c(OC)c(OC)c2)cc1N` registered an inhibition in the test listed under Bos taurus [4] of 81%. Besides, the IC50 is 30 nM in the test on HeLa; 57 nM in the test with A549; 1500 nM in test [2]; 32 nM in the test with HT-29; 30 nM in the test with HL-60.

For `C=C(c1ccc2ccccc2c1)c1ccc(OC)c(OC)c1OC`, the IC50 in the test with HeLa was 200 nM; in the test on HT-29, > 10000 nM. In addition, the inhibition in the test listed under Bos taurus [3] is 11%.

Consider `COc1cc(C(=O)c2ccc3ccccc3c2)cc(OC)c1OC`, for which the IC50 in the test with HeLa stood at 44 nM; in test [2] it was 1100 nM. The same compound registered an inhibition in the test listed under Bos taurus [1] of 100%.

For the compound `COc1ccc(C(=O)c2ccc3c(ccn3C)c2)c(OC)c1OC`, the IC50 in the test on HeLa was 30 nM; in the test with A549, 500 nM; in the test with HT-29 it was 30 nM. The inhibition in the test listed under Bos taurus [3] was 40%.
